Data published in ChEMBL document CHEMBL2146467, “Generation and exploration of new classes of antitubercular agents: The optimization of oxazolines, oxazoles, thiazolines, thiazoles to imidazo[1,2-a]pyridines and isomeric 5,6-fused scaffolds” (Bioorg Med Chem, 2012).
≈ marks a conversion by molar mass, not a printed value.

Tests used:
[1] = test system: Mycobacterium tuberculosis; assay: Antimycobacterial activity against Mycobacterium tuberculosis H37Rv ATCC 27294 culture in GAS media after 7 days by microplate alamar blue assay; assay type: functional; details: H37Rv ATCC 27294, 168 h
In short: (§1)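 Replicating Mtb H37Rv. The MIC is the concentration that inhibits growth of 90% of organisms. Media by line: GAS is glycerol-alanine-salts. GAST is iron-deficient glycerol-alanine-salts with Tween 80. 7H12 is 7H9 broth base with BSA, casein hydrolysate, catalase and palmitic acid. Values are reported in μM.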

[2] = test system: Mycobacterium tuberculosis; assay: Antimycobacterial activity against Mycobacterium tuberculosis H37Rv ATCC 27294 culture in GAST media after 7 days by microplate alamar blue assay; assay type: functional; details: H37Rv ATCC 27294, 168 h; in short: as §1
[3] = Chemical stability in simulated gastric fluid assessed as compound remaining at 50 uM after 15 mins by LC/MS analysis; assay type: physicochemical; details: read-out: Stability
[4] = Metabolic stability in Sprague-Dawley rat liver microsomes assessed as compound remaining at 20 uM after 15 mins by LC/MS analysis; assay type: ADME, Microsome; details: read-out: Stability

| Structure (SMILES) | MIC90 [1] [µM] | MIC90 [2] [µM] | remaining at 0.25 h, 50 µM [3] [%] | remaining at 0.25 h, 20 µM [4] [%] |
| --- | --- | --- | --- | --- |
| CCOC(=O)c1c(-c2ccccc2)nc2cc(C)ccn12 | 55.1 (≈ 15.4 µg/mL) | 71.3 (≈ 20 µg/mL) | – | – |
| Cc1cc(C)c(OC(=O)c2coc(-c3ccccc3)n2)c(C)c1 | – | – | 1.4 | 22 |
| O=C(OCc1ccccc1C(F)(F)F)c1coc(-c2ccccc2)n1 | – | – | 0.8 | 7.8 |
| COc1ccc(CNC(=O)c2c(C)nc3cc(C)ccn23)cc1 | – | – | 100 | 33.6 |
| CCCCCCNC(=O)[C@@H]1COC(c2ccc(OC(F)(F)F)cc2)=N1 | 31 (≈ 11.1 µg/mL) | > 64 | – | – |
| COc1ccc(-c2nc(C(=O)OCc3ccccc3)co2)cc1 | – | – | 2.1 | 11.8 |
| O=C(OCC1CC1)c1coc(-c2ccccc2)n1 | – | – | 1.5 | 3.3 |
| O=C(OCc1ccccc1)[C@@H]1COC(c2ccc(F)c([N+](=O)[O-])c2)=N1 | – | – | 0.6 | 11.3 |
| CCCCCCNC(=O)c1coc(-c2ccccc2)n1 | 22 (≈ 5.99 µg/mL) | 18 (≈ 4.9 µg/mL) | – | – |
| O=C(Oc1ccc(Cl)cc1Cl)c1coc(-c2ccccc2)n1 | – | – | 0.8 | 17.3 |
| CCOC(=O)c1c(-c2ccccc2)nc2ccc(Cl)cn12 | 63.1 (≈ 19 µg/mL) | > 128 | – | – |
| O=C(Oc1ccccc1)c1coc(-c2ccccc2)n1 | – | – | 0.2 | 0.2 |
| CCOC(=O)c1cnc2cc(C)c(N)cn12 | > 128 | > 128 | – | – |
| CCC(=O)c1ccccc1OC(=O)c1coc(-c2ccccc2)n1 | – | – | 1.8 | 8.7 |
| CC(C)(C)c1cccc(C(C)(C)C)c1OC(=O)c1coc(-c2ccccc2)n1 | – | – | 1.3 | 5.3 |
| Cc1ccccc1OC(=O)c1coc(-c2ccccc2)n1 | – | – | 1.5 | 13.4 |
| CCOC(=O)c1csc(-c2cccc(C(F)(F)F)c2)n1 | 59 (≈ 17.8 µg/mL) | 61 (≈ 18.4 µg/mL) | – | – |
| O=C(OCc1ccccc1)c1coc(-c2ccccc2OCc2ccccc2)n1 | – | – | 2.9 | 3.5 |
| CCc1ccccc1COC(=O)c1coc(-c2ccccc2)n1 | – | – | 3.2 | 3.2 |
| O=C(OC1CCCCC1)c1coc(-c2ccccc2)n1 | – | – | 0.5 | 12.1 |
| O=C(NC1CCCCC1)[C@@H]1COC(c2ccc(OC(F)(F)F)cc2)=N1 | 60 (≈ 21.4 µg/mL) | > 64 | – | – |
| COc1ccc(C2=N[C@H](C(=O)NCc3ccc(OC)c(OC)c3)CO2)cc1 | > 128 | > 128 | – | – |
| CCOC(=O)c1c(-c2ccccc2)nc2ccc(C)cn12 | 55.1 (≈ 15.4 µg/mL) | 41 (≈ 11.5 µg/mL) | – | – |

| Structure (SMILES) | MIC90 [1] [µM] | MIC90 [2] [µM] | remaining at 0.25 h, 50 µM [3] [%] | remaining at 0.25 h, 20 µM [4] [%] |
| --- | --- | --- | --- | --- |
| CCc1ccccc1COC(=O)c1c(C)nc2cc(C)ccn12 | – | – | 100 | 37 |
| C[C@H](OC(=O)c1coc(-c2ccccc2)n1)c1ccccc1 | – | – | 5 | 5 |
| CCOC(=O)c1coc(-c2ccccc2)n1 | 19.5 (≈ 4.24 µg/mL) | 7.5 (≈ 1.63 µg/mL) | – | – |
| CCCc1ccccc1OC(=O)c1coc(-c2ccccc2)n1 | – | – | 0.9 | 5.4 |
| CCOC(=O)c1c(C)nc2ccc(Cl)cn12 | 93.5 (≈ 22.3 µg/mL) | > 101 | – | – |
| CCOC(=O)c1nn(Cc2ccccc2)cc1N | 126 (≈ 30.9 µg/mL) | > 128 | – | – |
| CCOC(=O)c1nc(-c2ccccc2)sc1C(C)=O | 63 (≈ 17.3 µg/mL) | 124 (≈ 34.1 µg/mL) | – | – |
| CCC(C)c1ccccc1OC(=O)c1coc(-c2ccccc2)n1 (stereo not drawn) | – | – | 0.2 | 8.3 |
| Cc1cccc(OC(=O)c2coc(-c3ccccc3)n2)c1C | – | – | 2 | 4.9 |
| CCOC(=O)c1cc(-c2ccc([N+](=O)[O-])cc2)[nH]n1 | > 128 | > 128 | – | – |
| CCOC(=O)c1nc(-c2ccccc2)oc1C | > 128 | 124 (≈ 28.7 µg/mL) | – | – |
| CCCCCCCCOC(=O)c1coc(-c2ccccc2)n1 | – | – | 1.1 | 13.1 |
| Cc1ccccc1COC(=O)c1coc(-c2ccccc2)n1 | – | – | 3.1 | 10.9 |
| CCc1ccccc1OC(=O)c1coc(-c2ccccc2)n1 | – | – | 2.1 | 8.5 |
| O=C(NC1CCCCC1)[C@@H]1CSC(c2ccccc2)=N1 | 46 (≈ 13.3 µg/mL) | 56 (≈ 16.2 µg/mL) | – | – |
| Cc1cc(C)c(COC(=O)c2coc(-c3ccccc3)n2)c(C)c1 | – | – | 5.6 | 18.1 |
| COc1cccc(CNC(=O)c2c(C)nc3cc(C)ccn23)c1 | – | – | 100 | 94 |
| Cc1ccc(COC(=O)c2coc(-c3ccccc3)n2)c(C)c1 | – | – | 1.4 | 16.9 |
| O=C(Oc1c(Cl)cc(Cl)cc1Cl)c1coc(-c2ccccc2)n1 | – | – | 1.3 | 15.5 |
| CCOC(=O)c1nc(-c2ccccc2)oc1C(F)(F)F | > 128 | > 128 | – | – |
| Cc1ccn2c(C(=O)NCc3ccccc3Cl)c(C)nc2c1 | – | – | 97.2 | 58.9 |
| O=C(Oc1ccccc1N1CCCC1)c1coc(-c2ccccc2)n1 | – | – | 0.1 | 11.2 |
| CCOC(=O)c1c(-c2ccccc2)nc2ccccn12 | 86.5 (≈ 23 µg/mL) | 68.2 (≈ 18.2 µg/mL) | – | – |

| Structure (SMILES) | MIC90 [1] [µM] | MIC90 [2] [µM] | remaining at 0.25 h, 50 µM [3] [%] | remaining at 0.25 h, 20 µM [4] [%] |
| --- | --- | --- | --- | --- |
| O=C(Oc1cccc2c1CCCC2)c1coc(-c2ccccc2)n1 | – | – | 1.8 | 14.5 |
| CCOC(=O)c1csc(-c2cccc(Cl)c2Cl)n1 | 41 (≈ 12.4 µg/mL) | 39 (≈ 11.8 µg/mL) | – | – |
| CCOC(=O)c1c(C)nc2cc(C)cc(C)n12 | > 79.5 | > 72.9 | – | – |
| CCOC(=O)c1csc(-c2ccc(C)cc2)n1 | 61 (≈ 15.1 µg/mL) | 79 (≈ 19.5 µg/mL) | – | – |
| COc1ccc(CNC(=O)[C@@H]2CSC(c3ccccc3)=N2)cc1OC | 80 (≈ 28.5 µg/mL) | > 128 | – | – |
| O=C(OCc1ccccc1)[C@@H]1COC(c2ccccc2OCc2ccccc2)=N1 | – | – | 0.8 | 5.2 |
| Cc1ccn2c(C(=O)NCc3ccc(Cl)cc3)c(C)nc2c1 | – | – | 94.3 | 80.7 |
| CCOC(=O)c1c(C(F)(F)F)nc2ccccn12 | > 128 | > 128 | – | – |
| O=C(Oc1cccc(C(F)(F)F)c1)c1coc(-c2ccccc2)n1 | – | – | 5.5 | 13 |
| O=C(Oc1ccccc1C(F)(F)F)c1coc(-c2ccccc2)n1 | – | – | 1.2 | 10.7 |
| O=C(OCc1ccccc1)c1coc(-c2ccccc2Cl)n1 | – | – | 1.1 | 7.9 |
| O=C(Oc1ccccc1N1CCOCC1)c1coc(-c2ccccc2)n1 | – | – | 0.7 | 5.4 |
| CCOC(=O)c1c(C)nc2c(C3CCCN3C)cccn12 (stereo not drawn) | > 64 | > 64 | – | – |
| O=C(NC1CCCCC1)c1coc(-c2ccccc2)n1 | 14 (≈ 3.78 µg/mL) | 30 (≈ 8.11 µg/mL) | – | – |
| Cc1ccc(Cl)c(OC(=O)c2coc(-c3ccccc3)n2)c1 | – | – | 0.9 | 14 |
| CC(C)(C)c1ccccc1OC(=O)c1coc(-c2ccccc2)n1 | – | – | 0.7 | 6.9 |
| COc1ccccc1CNC(=O)c1c(C)nc2cc(C)ccn12 | – | – | 100 | 41.6 |
| CCOC(=O)c1n[nH]c(-c2cccc(C)c2)c1N | > 128 | > 128 | – | – |
| O=C(OCc1ccccc1)c1coc(-c2ccc(F)c([N+](=O)[O-])c2)n1 | – | – | 0.9 | 10.9 |
| CCOC(=O)c1c(C)nc2cc(C)ccn12 | 65.1 (≈ 14.2 µg/mL) | 64.1 (≈ 14 µg/mL) | – | – |
| CCCCCCNC(=O)[C@@H]1CSC(c2ccccc2)=N1 | 23 (≈ 6.68 µg/mL) | 58 (≈ 16.8 µg/mL) | – | – |
| COc1ccc(CNC(=O)c2csc(-c3ccccc3)n2)cc1OC | 58 (≈ 20.6 µg/mL) | 64 (≈ 22.7 µg/mL) | – | – |
| COc1ccc(CNC(=O)c2coc(-c3ccccc3)n2)cc1OC | 81 (≈ 27.4 µg/mL) | > 128 | – | – |
